ChEMBL document CHEMBL5058577, “EUbOPEN Chemogenomics Library 2 (Multiplex)” (2022)

Tested on: HEK-293T
Experiment: Multiplex assay against HEK293T
Format: toxicity, cell-based
Conditions: human
Outline: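 Hoechst33342, BioTracker Green Microtubule Cytoskeleton Dye, MitoTracker Red and Annexin V Alexa Fluor 680 were added to live cells at seeding, and imaging on a CQ1 microscope at 37°C and 5% CO2 followed compound addition. Gating by CellPathfinder machine learning separated cells into Hoechst high-intensity objects or normal cells, then normal cells into healthy, pyknosed or fragmented nuclei, then pyknosed cells into mitotic or apoptotic. Per cents of healthy-nucleus cells are reported for the tubulin, mitochondrial-mass and membrane-permeability phenotypes.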

[1] = 12 h, 1 µM, compound concentration 1 uM, replicate 1
[2] = 12 h, 1 µM, compound concentration 1 uM, replicate 2
[3] = 12 h, 10 µM, compound concentration 10 uM, replicate 1
[4] = 12 h, 10 µM, compound concentration 10 uM, replicate 2
[5] = 24 h, 1 µM, compound concentration 1 uM, replicate 1
[6] = 24 h, 1 µM, compound concentration 1 uM, replicate 2
[7] = 24 h, 10 µM, compound concentration 10 uM, replicate 1
[8] = 24 h, 10 µM, compound concentration 10 uM, replicate 2
[9] = 48 h, 1 µM, compound concentration 1 uM, replicate 1
[10] = 48 h, 1 µM, compound concentration 1 uM, replicate 2
[11] = 48 h, 10 µM, compound concentration 10 uM, replicate 1
[12] = 48 h, 10 µM, compound concentration 10 uM, replicate 2

## N[C@](CC1c2ccccc2Oc2ccccc21)(C(=O)O)[C@H]1C[C@@H]1C(=O)O
[1]
  Population Apoptotic (%): 38%
  Population Fragmented Nuclei (%): 6%
  Population Healthy Nuclei (%): 83%
  Population Hoechst High Intensity Objects (%): 7%
  Population Membrane Permeable-Phenotype (%): 0%
  Population Mitochondria Different-Phenotype (%): 43%
  Population Mitotic Cells (%): 61%
  Population Normal (%): 92%
  Population Pyknosed Nuclei (%): 10%
  Population Tubulin-Different-Phenotype (%): 27%
  Total Cell Count: 447
[2]
  Population Apoptotic (%): 54%
  Population Fragmented Nuclei (%): 7%
  Population Healthy Nuclei (%): 79%
  Population Hoechst High Intensity Objects (%): 5%
  Population Mitochondria Different-Phenotype (%): 58%
  Population Mitotic Cells (%): 45%
  Population Normal (%): 94%
  Population Pyknosed Nuclei (%): 12%
  Population Tubulin-Different-Phenotype (%): 25%
  Total Cell Count: 270
[3]
  Population Apoptotic (%): 32%
  Population Fragmented Nuclei (%): 9%
  Population Healthy Nuclei (%): 78%
  Population Hoechst High Intensity Objects (%): 8%
  Population Membrane Permeable-Phenotype (%): 0%
  Population Mitochondria Different-Phenotype (%): 40%
  Population Mitotic Cells (%): 67%
  Population Normal (%): 91%
  Population Pyknosed Nuclei (%): 12%
  Population Tubulin-Different-Phenotype (%): 23%
  Total Cell Count: 381
[4]
  Population Fragmented Nuclei (%): 4%
  Population Healthy Nuclei (%): 81%
  Population Hoechst High Intensity Objects (%): 7%
  Population Mitochondria Different-Phenotype (%): 66%
  Population Normal (%): 92%
  Population Pyknosed Nuclei (%): 13%
  Population Tubulin-Different-Phenotype (%): 31%
  Total Cell Count: 382
[5]
  Population Apoptotic (%): 21%
  Population Fragmented Nuclei (%): 8%
  Population Healthy Nuclei (%): 81%
  Population Hoechst High Intensity Objects (%): 3%
  Population Membrane Permeable-Phenotype (%): 1%
  Population Mitochondria Different-Phenotype (%): 24%
  Population Mitotic Cells (%): 78%
  Population Normal (%): 96%
  Population Pyknosed Nuclei (%): 10%
  Population Tubulin-Different-Phenotype (%): 15%
  Total Cell Count: 629
[6]
  Population Apoptotic (%): 38%
  Population Fragmented Nuclei (%): 9%
  Population Healthy Nuclei (%): 84%
  Population Hoechst High Intensity Objects (%): 5%
  Population Membrane Permeable-Phenotype (%): 0%
  Population Mitochondria Different-Phenotype (%): 30%
  Population Mitotic Cells (%): 61%
  Population Normal (%): 94%
  Population Pyknosed Nuclei (%): 6%
  Population Tubulin-Different-Phenotype (%): 16%
  Total Cell Count: 368
[7]
  Population Apoptotic (%): 29%
  Population Fragmented Nuclei (%): 10%
  Population Healthy Nuclei (%): 79%
  Population Hoechst High Intensity Objects (%): 5%
  Population Membrane Permeable-Phenotype (%): 0%
  Population Mitochondria Different-Phenotype (%): 30%
  Population Mitotic Cells (%): 70%
  Population Normal (%): 94%
  Population Pyknosed Nuclei (%): 10%
  Population Tubulin-Different-Phenotype (%): 17%
  Total Cell Count: 510
[8]
  Population Apoptotic (%): 40%
  Population Fragmented Nuclei (%): 6%
  Population Healthy Nuclei (%): 82%
  Population Mitochondria Different-Phenotype (%): 41%
  Population Mitotic Cells (%): 59%
  Population Pyknosed Nuclei (%): 11%
  Population Tubulin-Different-Phenotype (%): 16%
  Total Cell Count: 471
[9]
  Population Apoptotic (%): 12%
  Population Fragmented Nuclei (%): 11%
  Population Healthy Nuclei (%): 80%
  Population Hoechst High Intensity Objects (%): 2%
  Population Membrane Permeable-Phenotype (%): 2%
  Population Mitochondria Different-Phenotype (%): 15%
  Population Mitotic Cells (%): 87%
  Population Normal (%): 97%
  Population Pyknosed Nuclei (%): 7%
  Population Tubulin-Different-Phenotype (%): 13%
  Total Cell Count: 1040
[10]
  Population Apoptotic (%): 17%
  Population Fragmented Nuclei (%): 12%
  Population Healthy Nuclei (%): 81%
  Population Hoechst High Intensity Objects (%): 1%
  Population Membrane Permeable-Phenotype (%): 0%
  Population Mitochondria Different-Phenotype (%): 17%
  Population Mitotic Cells (%): 82%
  Population Normal (%): 98%
  Population Pyknosed Nuclei (%): 6%
  Population Tubulin-Different-Phenotype (%): 10%
  Total Cell Count: 654
[11]
  Population Apoptotic (%): 28%
  Population Fragmented Nuclei (%): 13%
  Population Healthy Nuclei (%): 78%
  Population Hoechst High Intensity Objects (%): 2%
  Population Membrane Permeable-Phenotype (%): 0%
  Population Mitochondria Different-Phenotype (%): 17%
  Population Mitotic Cells (%): 71%
  Population Normal (%): 97%
  Population Pyknosed Nuclei (%): 8%
  Population Tubulin-Different-Phenotype (%): 8%
  Total Cell Count: 789
[12]
  Population Apoptotic (%): 42%
  Population Healthy Nuclei (%): 80%
  Population Hoechst High Intensity Objects (%): 4%
  Population Mitochondria Different-Phenotype (%): 25%
  Population Mitotic Cells (%): 57%
  Population Normal (%): 95%
  Population Pyknosed Nuclei (%): 6%
  Population Tubulin-Different-Phenotype (%): 12%
  Total Cell Count: 687
